Data from ChEMBL document CHEMBL3112499, “Identification of potent CNS-penetrant thiazolidinones as novel CGRP receptor antagonists” (Bioorg Med Chem Lett, 2014).

Key:
[1] = target: T1, Calcitonin gene-related peptide type 1 receptor (Homo sapiens, UniProt O60894+Q16602); experiment: Displacement of [125I]CGRP from CGRP receptor in human SK-N-MC cell membranes preincubated for 30 mins followed by radioligand addition measured after 2 hrs by liquid scintillation counting
[2] = target: T1, Calcitonin gene-related peptide type 1 receptor; experiment: Antagonist activity at CGRP receptor in human SK-N-MC cells assessed as inhibition of CGRP-stimulated cAMP production preincubated for 30 mins followed by CGRP addition measured after 3 hrs by beta-lactamase reporter gene-based FRET assay; type: functional, cell-based
In short: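 SK-N-MC cells (endogenous CGRP receptor) transduced with retroviral cAMP-responsive-promoter β-lactamase reporter; 30,000 cells/well grown overnight in MEM+10% FBS, 37 °C, 5% CO2. Medium swapped to MEM+1% FBS with compound, 30 min pre-incubation; CGRP added (final 200 pM), 3 h at 37 °C. CCF4/AM FRET substrate added, 2 h at room temperature, fluorescence read; n ≥ 3.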

[3] = test system: Rattus norvegicus; experiment: AUC in rat at 30 mg/kg, po; type: ADME, organism-based, Plasma; parameters: dose 30 mg/kg, route oral; details: in vivo
In short: (§1)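 Rats dosed at 30 mg/kg in 10% TPGS suspension; mean of n = 3.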

[4] = test system: Rattus norvegicus; experiment: Oral bioavailability in rat at 30 mg/kg; type: ADME, organism-based; details: in vivo; in short: as §1
[5] = test system: Rattus norvegicus; experiment: Cmax in rat at 30 mg/kg, po; type: ADME, organism-based; parameters: dose 30 mg/kg, route oral; details: in vivo; in short: as §1
[6] = test system: Rattus norvegicus; experiment: Oral bioavailability in rat at 10 mg/kg; type: ADME, organism-based; details: in vivo
In short: (§2)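 Rats dosed orally at 10 mg/kg, in suspension vehicle or in 40% PEG400/10% TPGS/water depending on compound; mean of n = 3.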

[7] = test system: Rattus norvegicus; experiment: AUC in rat at 10 mg/kg, po; type: ADME, organism-based, Plasma; parameters: dose 10 mg/kg, route oral; details: in vivo; in short: as §2
[8] = test system: Rattus norvegicus; experiment: Cmax in rat at 10 mg/kg, po; type: ADME, organism-based; parameters: dose 10 mg/kg, route oral; details: in vivo; in short: as §2
[9] = Ratio of drug level in brain to plasma in rat administered as iv bolus measured after 0.25 to 1 hr post dosing; type: ADME, organism-based; details: brain and plasma, read-out: BPR
In short: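 Rats given an iv bolus; brain and plasma levels taken at 0.25 or 1 h post-dose to give the brain/plasma ratio; mean of n = 3.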

[10] = Clearance in iv dosed rat; type: ADME, organism-based; details: in vivo
[11] = test system: Rattus norvegicus; experiment: AUC in po dosed rat; type: ADME, organism-based, Plasma; details: in vivo
[12] = test system: Rattus norvegicus; experiment: Cmax in po dosed rat; type: ADME, organism-based; parameters: route oral; details: in vivo
[13] = Oral bioavailability in rat; type: ADME, organism-based; details: in vivo

T1 sequence (Q16602 whole entry, one chain of several): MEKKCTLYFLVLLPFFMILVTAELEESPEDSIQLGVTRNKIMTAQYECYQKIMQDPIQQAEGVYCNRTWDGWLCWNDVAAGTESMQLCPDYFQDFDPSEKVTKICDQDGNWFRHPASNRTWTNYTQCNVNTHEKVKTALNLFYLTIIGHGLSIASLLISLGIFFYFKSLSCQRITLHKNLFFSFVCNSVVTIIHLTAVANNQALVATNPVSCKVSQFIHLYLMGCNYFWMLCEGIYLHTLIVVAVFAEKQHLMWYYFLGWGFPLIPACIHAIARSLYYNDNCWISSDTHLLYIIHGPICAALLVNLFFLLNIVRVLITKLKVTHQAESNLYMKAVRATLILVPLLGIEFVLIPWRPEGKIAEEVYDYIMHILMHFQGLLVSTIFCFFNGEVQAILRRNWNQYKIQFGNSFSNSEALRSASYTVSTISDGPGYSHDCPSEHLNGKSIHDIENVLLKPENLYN

Row | SMILES | Ki [1] [nM] | IC50 [2] [nM] | also measured
1 | O=C(CC1SC(c2ccccc2)N(C2CC2)C1=O)N1CCC(N2Cc3ccccc3NC2=O)CC1 (configuration not stated) | 865 | 5150 | 
2 | O=C(CC1SC(c2ccccc2)N(CC2CC2)C1=O)N1CCC(N2Cc3ccccc3NC2=O)CC1 (configuration not stated) | 45 | 840 | 
3 | CCCCN1C(=O)C(CC(=O)N2CCC(N3Cc4ccccc4NC3=O)CC2)SC1c1ccccc1 (configuration not stated) | 64 | 320 | 
4 | CC(C)CN1C(=O)C(CC(=O)N2CCC(N3Cc4ccccc4NC3=O)CC2)SC1c1ccccc1 (configuration not stated) | 32 | 370 | 
5 | CC(C)(C)N1C(=O)C(CC(=O)N2CCC(N3Cc4ccccc4NC3=O)CC2)SC1c1ccccc1 (configuration not stated) | 1880 | 7600 | 
6 | O=C(CC1SC(c2ccccc2)N(CC(F)(F)F)C1=O)N1CCC(N2Cc3ccccc3NC2=O)CC1 (configuration not stated) | 763 | 4540 | 
7 | COCCN1C(=O)C(CC(=O)N2CCC(N3Cc4ccccc4NC3=O)CC2)SC1c1ccccc1 (configuration not stated) | 124 | 1220 | 
8 | CCN(CC)CCN1C(=O)C(CC(=O)N2CCC(N3Cc4ccccc4NC3=O)CC2)SC1c1ccccc1 (configuration not stated) | 303 | 4880 | 
9 | CC(c1ccccc1)N1C(=O)C(CC(=O)N2CCC(N3Cc4ccccc4NC3=O)CC2)SC1c1ccccc1 (configuration not stated) | 297 | 940 | 
10 | O=C(CC1SC(c2ccccc2)N(C2CCCCC2)C1=O)N1CCC(N2Cc3ccccc3NC2=O)CC1 (configuration not stated) | 88 | 710 | 
11 | O=C(CC1SC(c2ccccc2)N(CC2CCCO2)C1=O)N1CCC(N2Cc3ccccc3NC2=O)CC1 (configuration not stated) | 68 | 520 | 
12 | CC(C)(C)CN1C(=O)C(CC(=O)N2CCC(N3Cc4ccccc4NC3=O)CC2)SC1c1ccccc1 (configuration not stated) | 9 | 250 | 
13 | O=C(CC1SC(c2ccccc2)N(c2ccccc2)C1=O)N1CCC(N2Cc3ccccc3NC2=O)CC1 (configuration not stated) | 806 | 2940 | 
14 | O=C(CC1SC(c2ccccc2)N(Cc2ccc(F)cc2)C1=O)N1CCC(N2Cc3ccccc3NC2=O)CC1 (configuration not stated) | 56 | 750 | 
15 | O=C(CC1SC(c2ccccc2)N(Cc2cccnc2)C1=O)N1CCC(N2Cc3ccccc3NC2=O)CC1 (configuration not stated) | 260 | 800 | 
16 | O=C(CC1SC(c2ccccc2)N(CCc2ccccn2)C1=O)N1CCC(N2Cc3ccccc3NC2=O)CC1 (configuration not stated) | 202 | 1370 | 
17 | CC(C)(C)CCN1C(=O)C(CC(=O)N2CCC(N3Cc4ccccc4NC3=O)CC2)SC1c1ccccc1F (configuration not stated) | 54 | 180 | 
18 | CC(C)(C)CCN1C(=O)C(CC(=O)N2CCC(N3Cc4ccccc4NC3=O)CC2)SC1c1cccc(F)c1F (configuration not stated) | 118 | 210 | 
19 | CC(C)(C)CCN1C(=O)C(CC(=O)N2CCC(N3Cc4ccccc4NC3=O)CC2)SC1c1ccc(F)cc1F (configuration not stated) | 30 | 190 | 
20 | CC(C)(C)CCN1C(=O)C(CC(=O)N2CCC(N3Cc4ccccc4NC3=O)CC2)SC1c1c(F)cccc1F (configuration not stated) | 59 | 170 | 
21 | CC(C)(C)CCN1C(=O)C(CC(=O)N2CCC(N3Cc4ccccc4NC3=O)CC2)SC1c1ccccc1N1CCNCC1 (configuration not stated) | 2 | 60 | 
22 | CC(C)(C)CCN1C(=O)C(CC(=O)N2CCC(N3Cc4ccccc4NC3=O)CC2)SC1c1ccccc1N1CCOCC1 (configuration not stated) | 52 | 160 | 
23 | CN1CCN(c2ccccc2C2SC(CC(=O)N3CCC(N4Cc5ccccc5NC4=O)CC3)C(=O)N2CCC(C)(C)C)CC1 (configuration not stated) |  |  | AUC [3]: 1600 ng·h/mL; F [4]: 53%; Cmax [5]: 260 ng/mL

Row | SMILES | Ki [1] [nM] | IC50 [2] [nM] | also measured
24 | CC(C)(C)CCN1C(=O)C(CC(=O)N2CCC(N3Cc4ccccc4NC3=O)CC2)SC1c1ccccc1N1CCC(O)CC1 (configuration not stated) | 18 | 44 | 
25 | CC(C)(C)CCN1C(=O)C(CC(=O)N2CCC(N3Cc4ccccc4NC3=O)CC2)SC1c1ccccc1-n1ccnc1 (configuration not stated) | 7 | 86 | 
26 | CC(C)(C)CCN1C(=O)C(CC(=O)N2CCC(N3Cc4ccccc4NC3=O)CC2)SC1c1ccccc1-n1cccn1 (configuration not stated) | 40 | 62 | 
27 | CC(C)(C)CCN1C(=O)C(CC(=O)N2CCC(N3Cc4ccccc4NC3=O)CC2)SC1c1ccccc1-c1cccnc1 (configuration not stated) | 22 | 88 | 
28 | CC(C)(C)CCN1C(=O)C(CC(=O)N2CCC(N3Cc4ccccc4NC3=O)CC2)SC1c1ccccc1-c1ccncc1 (configuration not stated) | 20 | 99 | 
29 | CCCCN1CCN(c2ccccc2C2SC(CC(=O)N3CCC(N4Cc5ccccc5NC4=O)CC3)C(=O)N2CCC(C)(C)C)CC1 (configuration not stated) | 3 | 44 | 
30 | CC(C)(C)CCN1C(=O)C(CC(=O)N2CCC(N3Cc4ccccc4NC3=O)CC2)SC1c1ccccc1N1CCN(CCO)CC1 (configuration not stated) | 8 | 36 | 
31 | CN1CCN(c2ccccc2C2SC(CC(=O)N3CCC(N4CCc5ccccc5NC4=O)CC3)C(=O)N2CCC(C)(C)C)CC1 (configuration not stated) | 2 | 19 | 
32 | CC(C)(C)CCN1C(=O)C(CC(=O)N2CCC(N3CCc4ccccc4NC3=O)CC2)SC1c1ccccc1N1CCNCC1 (configuration not stated) | 1 | 33 | 
33 | CN1CCN(c2c(F)cccc2C2SC(CC(=O)N3CCC(N4CCc5ccccc5NC4=O)CC3)C(=O)N2CCC(C)(C)C)CC1 (configuration not stated) | 0.5 | 3 | 
34 | CN1CCN(c2cc(F)ccc2C2SC(CC(=O)N3CCC(N4CCc5ccccc5NC4=O)CC3)C(=O)N2CCC(C)(C)C)CC1 (configuration not stated) | 14 | 84 | 
35 | CN1CCN(c2ccc(F)cc2C2SC(CC(=O)N3CCC(N4CCc5ccccc5NC4=O)CC3)C(=O)N2CCC(C)(C)C)CC1 (configuration not stated) | 14 | 72 | 
36 | CN1CCN(c2cccc(F)c2C2SC(CC(=O)N3CCC(N4CCc5ccccc5NC4=O)CC3)C(=O)N2CCC(C)(C)C)CC1 (configuration not stated) | 1 | 65 | 
37 | CCN1CCN(c2c(F)cccc2C2SC(CC(=O)N3CCC(N4CCc5ccccc5NC4=O)CC3)C(=O)N2CCC(C)(C)C)CC1 (configuration not stated) | 0.07 | 2 | 
38 | CC(C)N1CCN(c2c(F)cccc2C2SC(CC(=O)N3CCC(N4CCc5ccccc5NC4=O)CC3)C(=O)N2CCC(C)(C)C)CC1 (configuration not stated) | 0.02 | 1 | F [6]: 32%; AUC [7]: 650 ng·h/mL; Cmax [8]: 120 ng/mL; Kp [9]: 1.51
39 | CC(C)(C)CCN1C(=O)[C@H](CC(=O)N2CCC(N3CCc4ccccc4NC3=O)CC2)S[C@@H]1c1cccc(F)c1N1CCN(C(C)(C)C)CC1 |  |  | F [6]: 13%; AUC [7]: 530 ng·h/mL; Cmax [8]: 410 ng/mL; Kp [9]: 0.53
40 | CC(C)CCN(Cc1cc(Br)c(O)c(Br)c1)C(=O)CCC(=O)N1CCC(N2Cc3ccccc3NC2=O)CC1 | 282 | 740 | 
41 | CN1C(=O)C(CC(=O)N2CCC(N3Cc4ccccc4NC3=O)CC2)SC1c1ccccc1 (configuration not stated) | 203 | 4470 | 
42 | CC(C)N1C(=O)C(CC(=O)N2CCC(N3Cc4ccccc4NC3=O)CC2)SC1c1ccccc1 (configuration not stated) | 115 | 1500 | 
43 | CC(C)CCN1C(=O)C(CC(=O)N2CCC(N3Cc4ccccc4NC3=O)CC2)SC1c1ccccc1 (racemic) | 32 | 370 | 
44 | NCCCC[C@H](NC(=O)[C@@H](Cc1cc(Br)c(O)c(Br)c1)NC(=O)N1CCC(N2Cc3ccccc3NC2=O)CC1)C(=O)N1CCN(c2ccncc2)CC1 [OLCEGEPANT] |  |  | clearance [10]: 65 mL/min/kg; AUC [11]: 260 ng·h/mL; Cmax [12]: 870 ng/mL; Kp [9]: < 0.03; bioavailability [13]: < 1%
45 | O=C(N[C@@H]1CC[C@@H](c2cccc(F)c2F)CN(CC(F)(F)F)C1=O)N1CCC(n2c(=O)[nH]c3ncccc32)CC1 [TELCAGEPANT] |  |  | F [6]: 45%; AUC [7]: 3320 ng·h/mL; Cmax [8]: 550 ng/mL; Kp [9]: 0.03
